# Test results as given in ChEMBL document CHEMBL4373721, “Computer-Aided Design of Mastoparan-like Peptides Enables the Generation of Nontoxic Variants with Extended Antibacterial Properties” (J Med Chem, 2019).
# Calls of active or inactive are those of the source. The calls are words filed in the database; no cut-off is given here. Residues, ends and D or L forms follow the SMILES beside them.
# Experiments:
# [1] = tested on: Escherichia coli; experiment: Antibacterial activity against Escherichia coli ATCC 25922 incubated for 18 hrs by spectrophotometry; type: functional; conditions: ATCC 25922, 18 h
# In short: (§1)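 Broth microdilution per CLSI in Mueller-Hinton broth. Three colonies grown overnight in MHB at 37 °C, 200 rpm; final inoculum 2-5 x 10^5 CFU/mL. Peptides tested at 2 to 32 μM, chloramphenicol as positive control at the same concentrations. Incubated 18 h at 37 °C, OD600 read. MIC taken as lowest inhibiting concentration; three independent experiments.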
# [2] = tested on: Escherichia coli; experiment: Antibacterial activity against KPC+ Escherichia coli isolate 001812446 incubated for 18 hrs by spectrophotometry; type: functional; conditions: isolate 001812446, 18 h; in short: as §1
# [3] = tested on: Pseudomonas aeruginosa; experiment: Antibacterial activity against Pseudomonas aeruginosa PA14 infected in CD-1 IGS mouse model of scarification skin infection assessed as reduction in bacterial counts at 64 uM measured on day 2 to 4 post-infection relative to control; type: functional, organism-based; conditions: TDE = time-dependent effect
# In short: (§2)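 Six-week-old female CD-1 IGS mice under isoflurane, back shaved, superficial skin abrasions sparing the dermis. Five minutes later, 5 x 10^7 CFU in 50 μL PBS applied to the wound. Two days later, peptide applied to the same area at 64 µM in 20 µL. Infected skin excised and homogenized for CFU counts two and four days post-infection. Four mice per group, two independent experiments; one-way ANOVA with Dunnett's test.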
# [4] = tested on: Staphylococcus aureus; experiment: Antibacterial activity against Staphylococcus aureus ATCC 12600 incubated for 18 hrs by spectrophotometry; type: functional; conditions: ATCC 12600, 18 h; in short: as §1
# [5] = tested on: Escherichia coli; experiment: Antibacterial activity against Escherichia coli BL21 incubated for 18 hrs by spectrophotometry; type: functional; conditions: BL21, 18 h; in short: as §1
# [6] = tested on: MCF7; experiment: Cytotoxicity in human MCF7 cells assessed as reduction in cell viability incubated for 2 hrs by MTT assay; type: functional, cell-based; conditions: MCF7, 2 h
# [7] = tested on: Staphylococcus aureus; experiment: Antibacterial activity against Staphylococcus aureus ATCC 25923 incubated for 18 hrs by spectrophotometry; type: functional; conditions: ATCC 25923, 18 h
# In short: (§3)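 Broth microdilution per CLSI in Mueller-Hinton broth; inocula from three colonies grown overnight at 37 °C, 200 rpm; final 2-5 x 10^5 CFU/mL. Peptides tested at 2 to 32 μM; chloramphenicol at same concentrations as positive control. Plates incubated 37 °C, 18 h; growth read at 600 nm. Three independent experiments.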
# [8] = tested on: HUVEC; experiment: Cytotoxicity in HUVEC assessed as reduction in cell viability incubated for 2 hrs by MTT assay; type: cell-based; conditions: Homo sapiens
# In short: (§4)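 Cells grown at 37 °C, 5% CO2, passages 2–10, seeded 5 x 10^3 cells/well, attached 24 h. Media refreshed, then peptides added at final 0.781 to 100 μM. Viability reagent added after 2 h, followed by 4 h further incubation. Supernatant replaced by DMSO, absorbance read at 600 nm. Three independent experiments.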
# [9] = tested on: Enterobacter cloacae; experiment: Antibacterial activity against Enterobacter cloacae isolate 1383251 incubated for 18 hrs by spectrophotometry; type: functional; conditions: isolate 1383251, 18 h; in short: as §1
# [10] = tested on: HT-29; experiment: Cytotoxicity in human HT-29 cells assessed as reduction in cell viability incubated for 2 hrs by MTT assay; type: functional, cell-based; conditions: HT-29, 2 h
# [11] = tested on: PC-3; experiment: Cytotoxicity in human PC3 cells assessed as reduction in cell viability incubated for 2 hrs by MTT assay; type: functional, cell-based; conditions: PC-3, 2 h
# [12] = tested on: 3T3-L1; experiment: Cytotoxicity in mouse 3T3L1 cells assessed as reduction in cell viability incubated for 2 hrs by MTT assay; type: cell-based; conditions: 3T3-L1, 2 h; in short: as §4
# [13] = tested on: Staphylococcus aureus; experiment: Antibacterial activity against methicillin-resistant Staphylococcus aureus isolate 713623 incubated for 18 hrs by spectrophotometry; type: functional; conditions: isolate 713623, 18 h; in short: as §3
# [14] = tested on: Pseudomonas aeruginosa; experiment: Antibacterial activity against Pseudomonas aeruginosa PA14 infected in CD-1 IGS mouse model of scarification skin infection assessed as reduction in bacterial counts at 64 uM measured on day 2 post-infection relative to control; type: functional; in short: as §2
# [15] = tested on: Pseudomonas aeruginosa; experiment: Antibacterial activity against Pseudomonas aeruginosa PAO1 incubated for 18 hrs by spectrophotometry; type: functional; conditions: PAO1, 18 h; in short: as §1
# [16] = tested on: Pseudomonas aeruginosa; experiment: Antibacterial activity against Pseudomonas aeruginosa PA14 infected in CD-1 IGS mouse model of scarification skin infection assessed as reduction in bacterial counts at 64 uM measured on day 4 post-infection relative to control; type: functional; in short: as §2
# [17] = tested on: Pseudomonas aeruginosa; experiment: Antibacterial activity against Pseudomonas aeruginosa PA14 incubated for 18 hrs by spectrophotometry; type: functional; conditions: PA14, 18 h; in short: as §1
# [18] = tested on: Klebsiella pneumoniae; experiment: Antibacterial activity against KPC+ Klebsiella pneumoniae isolate 001825971 incubated for 18 hrs by spectrophotometry; type: functional; conditions: isolate 001825971, 18 h; in short: as §1
# [19] = tested on: Klebsiella pneumoniae; experiment: Antibacterial activity against Klebsiella pneumoniae ATCC 13883 incubated for 18 hrs by spectrophotometry; type: functional; conditions: ATCC 13883, 18 h; in short: as §1
# [20] = tested on: Pseudomonas aeruginosa; experiment: Antibiofilm activity against 2 day-old preformed Pseudomonas aeruginosa PAO1 assessed as induction of biofilm eradication at 16 uM incubated for 24 hrs by SYTO-9 dye based by confocal microscopy; type: functional, organism-based
# In short: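 Flow-cell biofilms: chambers inoculated with overnight culture diluted to OD600 ~0.5, grown in BM2 with 0.4% glucose. Established biofilms then given continuous flow of peptide at 16 µM in BM2 for 24 h. Stained with SYTO-9 (live) and propidium iodide (dead), imaged by confocal microscopy with 3D reconstruction. Two independent experiments.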
# [21] = tested on: Acinetobacter baumannii; experiment: Antibacterial activity against Acinetobacter baumannii isolate 003326263 incubated for 18 hrs by spectrophotometry; type: functional; conditions: isolate 003326263, 18 h; in short: as §1
# [22] = Induction of hemolysis in human RBC at 100 uM incubated for 1 hr relative to control; type: cell-based, Erythrocyte; conditions: red blood cells (RBC), read-out: Activity
# In short: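 Human erythrocytes from healthy volunteers, washed three times in PBS, used as a 0.25% suspension in PBS. Peptides serially diluted, top concentration 100 μM per well. Incubated 1 h at 37 °C, then centrifuged, and supernatant absorbance read at 415 nm. PBS was the negative control and 1% Triton X-100 the 100% lysis control. Three replicates.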
# [23] = tested on: Pseudomonas aeruginosa; experiment: Antibacterial activity against bioluminescent Pseudomonas aeruginosa H1001 incubated for 4 hrs by luminescence based assay; type: functional; conditions: H1001, 4 h
# In short: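 Crude peptides released from cellulose spots, two-fold diluted in BM2 (62 mM potassium phosphate pH 7, 2 mM MgSO4, 10 μM FeSO4, 0.4% glucose). Strain fliC::luxCDABE grown in LB to OD600 0.4, diluted 4:100 into BM2, mixed 1:1 with peptide (128 to 2 μM). Shaken 50 rpm, 4 h, 37 °C. Activity scored as luminescence reduction versus untreated cells.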
SMILES,MIC [1] [µM],MIC [2] [µM],Activity [3],MIC [4] [µM],MIC [5] [µM],IC50 [6] [µM],MIC [7] [µM],IC50 [8] [µM],MIC [9] [µM],IC50 [10] [µM],IC50 [11] [µM],IC50 [12] [µM],MIC [13] [µM],fold change (FC) [14],MIC [15] [µM],MIC [17] [µM],MIC [18] [µM],MIC [19] [µM],Activity [20],MIC [23] [µM],other results
CC[C@H](C)[C@H](N)C(=O)N[C@@H](CC(N)=O)C(=O)N[C@@H](CC(C)C)C(=O)N[C@@H](CCCCN)C(=O)N[C@@H](C)C(=O)N[C@@H](CC(C)C)C(=O)N[C@@H](C)C(=O)N[C@@H](C)C(=O)N[C@@H](CC(C)C)C(=O)N[C@@H](C)C(=O)N[C@@H](CCCCN)C(=O)N[C@@H](CCCCN)C(=O)N[C@H](C(=O)N[C@@H](CC(C)C)C(=O)O)[C@@H](C)CC,32,> 32,Tde,8,2,25,> 32,50,> 32,25,12.5,12.5,> 32,100,8,8,> 32,> 32,inactive,,"Activity [16]: Active; MIC [21]: > 32 µM; hemolysis at 1 h, 100 µM [22]: 45%"
CC[C@H](C)[C@H](N)C(=O)N[C@@H](CCCCN)C(=O)N[C@@H](CC(C)C)C(=O)N[C@@H](CC(C)C)C(=O)N[C@@H](C)C(=O)N[C@@H](CCCNC(=N)N)C(=O)N[C@H](C(=O)N[C@@H](C)C(=O)N[C@@H](CC(C)C)C(=O)N[C@@H](CCCCN)C(=O)N[C@H](C(=O)N[C@@H](CCCCN)C(=O)N[C@H](C(=O)N[C@@H](CC(C)C)C(=O)O)[C@@H](C)CC)[C@@H](C)CC)[C@@H](C)CC (H-IKLLARIALKIKIL-OH),,,,,,,,,,,,,,,,,,,,30,
CC[C@H](C)[C@H](N)C(=O)N[C@@H](CC(N)=O)C(=O)N[C@@H](CCCCN)C(=O)N[C@H](C(=O)N[C@@H](C)C(=O)N[C@@H](CC(C)C)C(=O)N[C@@H](CCCNC(=N)N)C(=O)N[C@H](C(=O)N[C@@H](CC(C)C)C(=O)N[C@@H](C)C(=O)N[C@@H](CCCCN)C(=O)N[C@H](C(=O)N[C@H](C(=O)N[C@@H](CC(C)C)C(=O)O)[C@@H](C)CC)[C@@H](C)CC)[C@@H](C)CC)[C@@H](C)CC (H-INKIALRILAKIIL-OH),,,,,,,,,,,,,,,,,,,,30,
CC[C@H](C)[C@H](N)C(=O)N[C@@H](CC(N)=O)C(=O)N[C@@H](CC(C)C)C(=O)N[C@@H](CCCCN)C(=O)N[C@@H](CCCCN)C(=O)N[C@@H](CC(C)C)C(=O)N[C@@H](C)C(=O)N[C@@H](C)C(=O)N[C@@H](CCCNC(=N)N)C(=O)N[C@H](C(=O)N[C@@H](CCCCN)C(=O)N[C@@H](CCCCN)C(=O)N[C@@H](CCCCN)C(=O)N[C@H](C(=O)O)[C@@H](C)CC)[C@@H](C)CC (H-INLKKLAARIKKKI-OH),4,8,Tde,4,2,> 100,8,> 100,> 32,> 100,> 100,> 100,8,100,4,4,> 32,> 32,Active,4,"Activity [16]: Active; MIC [21]: > 32 µM; hemolysis at 1 h, 100 µM [22]: 8%"
CC[C@H](C)[C@H](NC(=O)[C@H](CCCCN)NC(=O)[C@H](CCCCN)NC(=O)[C@@H](NC(=O)[C@H](CCCCN)NC(=O)[C@H](C)NC(=O)[C@H](C)NC(=O)[C@H](CC(C)C)NC(=O)[C@H](CCCNC(=N)N)NC(=O)[C@H](CCCCN)NC(=O)[C@H](CC(C)C)NC(=O)[C@@H](NC(=O)[C@@H](N)CCCCN)[C@@H](C)CC)[C@@H](C)CC)C(=O)N[C@@H](CC(C)C)C(=O)O (H-KILKRLAAKIKKIL-OH),4,8,Tde,4,2,> 100,> 32,> 100,> 32,> 100,> 100,> 100,> 32,100,4,4,> 32,8,Active,4,"fold change (FC) [16]: 1000; MIC [21]: > 32 µM; hemolysis at 1 h, 100 µM [22]: 3%"
CC[C@H](C)[C@H](NC(=O)[C@H](CCCCN)NC(=O)[C@H](C)NC(=O)[C@H](C)NC(=O)[C@H](CC(C)C)NC(=O)[C@H](CCCNC(=N)N)NC(=O)[C@H](CC(C)C)NC(=O)[C@H](C)NC(=O)[C@H](CC(C)C)NC(=O)[C@H](CCCCN)NC(=O)[C@H](CC(C)C)NC(=O)[C@H](CCCCN)NC(=O)[C@H](CCCCN)NC(=O)[C@H](CCSC)NC(=O)[C@@H]1CCCN1)C(=O)N[C@@H](C)C(=O)N1CCC[C@H]1C(=O)N[C@H](C(=O)N[C@@H](Cc1c[nH]c2ccccc12)C(=O)O)C(C)C (H-PMKKLKLALRLAAKIAPVW-OH),,,,,,,,,,,,,,100,,,,,,,
